Assay results taken from ChEMBL document CHEMBL4257555, “Small molecule cores demonstrate non-competitive inhibition of lactate dehydrogenase” (Medchemcomm, 2018).

Tests used:
[1] = molecular target: T1, L-lactate dehydrogenase B chain (Sus scrofa, UniProt P00336); test: Inhibition of porcine heart LDH using pyruvate as substrate and NADH as cofactor measured after 2 hrs by stopped-flow spectrometric method
In short: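 Stopped-flow assay of pig heart LDH (5 nN) with 100 μM NADH and 300 μM pyruvate in 100 mM sodium phosphate pH 7.2 at 37 °C, after 2 h inhibitor preincubation at 4 °C. A340 initial rates averaged over five shots and normalised to uninhibited activity. EC50 from a four-parameter fit with min, max, EC50 and Hill coefficient refined.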

[2] = molecular target: T1, L-lactate dehydrogenase B chain; test: Non-competitive inhibition of porcine heart LDH using varying levels of pyruvate as substrate and NADH as cofactor measured after 2 hrs by double reciprocal lineweaver-burk plot analysis

T1 sequence (P00336 whole entry): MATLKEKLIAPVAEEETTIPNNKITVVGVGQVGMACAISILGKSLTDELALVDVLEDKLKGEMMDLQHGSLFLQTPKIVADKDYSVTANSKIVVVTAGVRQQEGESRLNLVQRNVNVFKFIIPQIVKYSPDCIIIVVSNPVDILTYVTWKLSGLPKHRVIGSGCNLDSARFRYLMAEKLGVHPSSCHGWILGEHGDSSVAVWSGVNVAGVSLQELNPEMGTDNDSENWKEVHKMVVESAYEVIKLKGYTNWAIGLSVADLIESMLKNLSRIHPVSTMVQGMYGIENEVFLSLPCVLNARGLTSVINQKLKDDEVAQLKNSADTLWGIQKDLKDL

Row | EC50 [1] | Ki [2] | SMILES
1 | 712 µM | 355 µM | NC(=O)c1cc(O)cc(O)c1
2 | 78 µM | 498 µM | CC(=O)Nc1cccc(O)c1 [METACETAMOL]
